In series [1] the test system is Mus musculus. Put plainly: Antitumor activity measured as T/C at 0.23 […] dose against po inoculated P388 leukemia in CDF1 mice; Toxic. Type of series: functional, organism-based. Put shortly: (§1)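 Male CDF1 mice (18-22 g; 6 per dose, 24 controls) received 10^6 viable P388 cells sc on day 0. Drugs in 0.3% hydroxypropylcellulose/saline were given ip or orally, daily for 4 days from 24 h and again on day 10. Survival was followed to day 40. T/C = MST ratio ×100. BWC covers day 1 to day 5. Toxicity was judged by NCI norms.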

The subject of series [2] is Mus musculus. As to the kind of experiment: Antitumor a dose 0.23 […] against po inoculated P388 leukemia in CDF1 mice; Toxic. The note with it: in vivo. Type of series: toxicity, organism-based. In short, it runs like this:
as §1

The subject of series [3] is Mus musculus. As to the kind of experiment: Antitumor activity measured as Body weight change (BWC) between day 1 and 5 at 0.035 […] dose against ip inoculated P388 leukemia in CDF1 mice. Type of series: functional. In short, it runs like this:
(§2)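 Groups of six male CDF1 mice (18-22 g) were inoculated ip on day 0 with 1×10^6 viable P388 ascites cells from DBA/2 passage, suspended in chilled 0.9% saline. Drugs were suspended in 0.3% hydroxypropylcellulose in saline and given ip daily for 4 days starting at 24 h. Survival was followed to day 40. T/C = treated/control MST ×100, with 24 controls. BWC = mean weight change from day 1 to day 5.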

Series [4] deals with Mus musculus. Put plainly: Antitumor activity measured as T/C at 0.11 […] dose against po inoculated P388 leukemia in CDF1 mice. Type of series: functional. In short, it runs like this:
as §1

Series [5] concerns Mus musculus. Put plainly: Antitumor activity measured as Body weight change (BWC) between day 1 and 5 at 0.035 […] dose against sc inoculated P388 leukemia in CDF1 mice. Type of series: functional. In short, it runs like this:
as §1

Series [6] relates to Mus musculus. As to the kind of experiment: Antitumor activity measured as T/C at 0.052 […] dose against ip inoculated P388 leukemia in CDF1 mice. It counts as functional. Put shortly: as §2
Series [7] concerns Mus musculus. As to the kind of experiment: Antitumor a dose 0.052 […] against ip inoculated P388 leukemia in CDF1 mice. Type of series: functional. In short, it runs like this: as §2
Series [8] relates to Mus musculus. Put plainly: Antitumor a dose 0.035 nmol/kg against ip inoculated P388 leukemia in CDF1 mice. Type of series: functional. Put shortly:
as §2

The test system of series [9] is Mus musculus. Put plainly: Antitumor a dose 0.11 […] against po inoculated P388 leukemia in CDF1 mice. It counts as functional. Put shortly: as §1
Series [10] has as its system Mus musculus. Put plainly: Antitumor activity measured as T/C at 0.069 […] dose against ip inoculated P388 leukemia in CDF1 mice. Type of series: functional. In short, it runs like this: as §2
Series [11] concerns Mus musculus. Put plainly: Antitumor activity measured as Body weight change (BWC) between day 1 and 5 at 0.069 […] dose against sc inoculated P388 leukemia in CDF1 mice. It counts as functional. In short, it runs like this:
as §1

The subject of series [12] is Mus musculus. As to the kind of experiment: Antitumor activity measured as Body weight change (BWC) between day 1 and 5 at 0.052 […] dose against ip inoculated P388 leukemia in CDF1 mice. It counts as functional. Put shortly: as §2
Series [13] has as its system Mus musculus. Put plainly: Antitumor activity measured as T/C at 0.17 […] dose against po inoculated P388 leukemia in CDF1 mice. It counts as functional. In short, it runs like this:
as §1

The test system of series [14] is Mus musculus. Put plainly: Antitumor activity measured as Body weight change (BWC) between day 1 and 5 at 0.052 […] dose against sc inoculated P388 leukemia in CDF1 mice. Type of series: functional. Put shortly: as §1
The test system of series [15] is Mus musculus. Put plainly: Antitumor activity measured as Body weight change (BWC) between day 1 and 5 at 0.17 […] dose against po inoculated P388 leukemia in CDF1 mice. Type of series: functional. Put shortly:
as §1

Series [16] has as its system Mus musculus. As to the kind of experiment: Antitumor activity measured as Body weight change (BWC) between day 1 and 5 at 0.069 […] dose against ip inoculated P388 leukemia in CDF1 mice. It counts as functional. Put shortly: as §2
Series [17] concerns Mus musculus. Put plainly: Antitumor a dose 0.035 nmol/Kg against ip inoculated P388 leukemia in CDF1 mice. It counts as functional. In short, it runs like this: as §2
For series [18], the system named is Mus musculus. Put plainly: Antitumor a dose 0.069 […] against ip inoculated P388 leukemia in CDF1 mice. It counts as functional. In short, it runs like this: as §2
Series [19] concerns Mus musculus. As to the kind of experiment: Antitumor a dose 0.17 […] against po inoculated P388 leukemia in CDF1 mice. Type of series: functional. Put shortly:
as §1

Series [20] concerns Mus musculus. Put plainly: Antitumor activity measured as Body weight change (BWC) between day 1 and 5 at 0.11 […] dose against po inoculated P388 leukemia in CDF1 mice. Type of series: functional. In short, it runs like this: as §1
Series [21] deals with Mus musculus. Put plainly: Antitumor activity measured as T/C at 0.035 […] dose against ip inoculated P388 leukemia in CDF1 mice. It counts as functional. In short, it runs like this: as §2
Series [22] has as its system Mus musculus. As to the kind of experiment: Antitumor activity measured as Body weight change (BWC) between day 1 and 5 at 0.050 […] dose against sc inoculated P388 leukemia in CDF1 mice. Type of series: functional. Put shortly: as §1
In series [23] the test system is Mus musculus. As to the kind of experiment: Antitumor a dose 0.033 nmol/Kg against ip inoculated P388 leukemia in CDF1 mice. It counts as functional. In short, it runs like this:
as §2

Series [24] deals with Mus musculus. Put plainly: Antitumor activity measured as T/C at 0.066 […] dose against ip inoculated P388 leukemia in CDF1 mice. It counts as functional. In short, it runs like this:
as §2

Series [25] deals with Mus musculus. As to the kind of experiment: Antitumor activity measured as T/C at 0.033 […] dose against ip inoculated P388 leukemia in CDF1 mice. It counts as functional. In short, it runs like this: as §2
For series [26], the system named is Mus musculus. Put plainly: Antitumor a dose 0.066 […] against ip inoculated P388 leukemia in CDF1 mice; Toxic. It counts as toxicity, organism-based. The note with it: in vivo. In short, it runs like this:
as §1

In series [27] the test system is Mus musculus. As to the kind of experiment: Antitumor activity measured as Body weight change (BWC) between day 1 and 5 at 0.033 […] dose against sc inoculated P388 leukemia in CDF1 mice. It counts as functional. In short, it runs like this: as §1
Series [28] deals with Mus musculus. As to the kind of experiment: Antitumor activity measured as Body weight change (BWC) between day 1 and 5 at 0.066 […] dose against ip inoculated P388 leukemia in CDF1 mice. Type of series: functional. In short, it runs like this: as §2
Series [29] relates to Mus musculus. As to the kind of experiment: Antitumor activity measured as Body weight change (BWC) between day 1 and 5 at 0.066 […] dose against po inoculated P388 leukemia in CDF1 mice. It counts as functional. In short, it runs like this: as §1
Series [30] deals with Mus musculus. As to the kind of experiment: Antitumor a dose 0.16 […] against po inoculated P388 leukemia in CDF1 mice; Toxic. It counts as toxicity, organism-based. The note with it: in vivo. In short, it runs like this: as §1
Series [31] deals with Mus musculus. As to the kind of experiment: Antitumor a dose 0.033 nmol/kg against ip inoculated P388 leukemia in CDF1 mice. Type of series: functional. Put shortly: as §2
For series [32], the system named is Mus musculus. As to the kind of experiment: Antitumor activity measured as Body weight change (BWC) between day 1 and 5 at 0.033 […] dose against ip inoculated P388 leukemia in CDF1 mice. It counts as functional. In short, it runs like this:
as §2

Series [33] has as its system Mus musculus. Put plainly: Antitumor a dose 0.066 […] against po inoculated P388 leukemia in CDF1 mice. It counts as functional. In short, it runs like this:
as §1

The subject of series [34] is Mus musculus. Put plainly: Antitumor a dose 0.050 […] against ip inoculated P388 leukemia in CDF1 mice. It counts as functional. Put shortly:
as §2

For series [35], the system named is Mus musculus. Put plainly: Antitumor activity measured as T/C at 0.11 […] dose against po inoculated P388 leukemia in CDF1 mice; Toxic. The note with it: in vivo. It counts as toxicity, organism-based. In short, it runs like this:
as §1

Series [36] concerns Mus musculus. As to the kind of experiment: Antitumor activity measured as T/C at 0.16 […] dose against po inoculated P388 leukemia in CDF1 mice; Toxic. Type of series: toxicity, organism-based. The note with it: in vivo. Put shortly:
as §1

Series [37] deals with Mus musculus. Put plainly: Antitumor activity measured as T/C at 0.066 […] dose against po inoculated P388 leukemia in CDF1 mice. It counts as functional. In short, it runs like this: as §1
Series [38] concerns Mus musculus. Put plainly: Antitumor activity measured as T/C at 0.066 […] dose against ip inoculated P388 leukemia in CDF1 mice; Toxic. Type of series: toxicity, organism-based. The note with it: in vivo. Put shortly:
as §1

Series [39] concerns Mus musculus. Put plainly: Antitumor activity measured as T/C at 0.050 […] dose against ip inoculated P388 leukemia in CDF1 mice. It counts as functional. In short, it runs like this: as §2
The subject of series [40] is Mus musculus. As to the kind of experiment: Antitumor activity measured as Body weight change (BWC) between day 1 and 5 at 0.050 […] dose against ip inoculated P388 leukemia in CDF1 mice. It counts as functional. In short, it runs like this: as §2
Series [41] concerns Mus musculus. Put plainly: Antitumor a dose 0.11 […] against po inoculated P388 leukemia in CDF1 mice; Toxic. Type of series: toxicity, organism-based. The note with it: in vivo. In short, it runs like this: as §1
Series [42] deals with Mus musculus. As to the kind of experiment: Antitumor activity measured as Body weight change (BWC) between day 1 and 5 at 0.066 […] dose against sc inoculated P388 leukemia in CDF1 mice. Type of series: functional. Put shortly:
as §1

For series [43], the system named is Mus musculus. As to the kind of experiment: Antitumor a dose 0.066 […] against ip inoculated P388 leukemia in CDF1 mice. Type of series: functional. Put shortly: as §2

SMILES strings stand for the structures. Where “and” joins values, the source holds several entries; their conditions need not be identical. Identical values can stand only once.

On to `CCCCCCCCCCCCCCCC(=O)OCC(COC(=O)CCCCCCCCCCCCCCC)OC(=O)CCCc1ccc(N(CCCl)CCCl)cc1`, for which the T/C result is “Toxic” in [1]; 168% in series [4]; 220% and 148% in [6]; 265% and 162% in [10]; 234% in [13]; 170% and 141% in series [21]. For the same compound, the MST entry is “Toxic” in series [2]; 22 days and 21.5 days in series [7]; 17 days in series [8]; 24.5 days in series [9]; 20.5 days in series [17]; 26.5 days and 23.5 days in series [18]. In [19], this compound came in with an MST of 34 days. For the same compound, the BWC in series [3] is given as -1.6 g; in series [5] it was -2.35 g; in [11], -3.95 g; in series [12], -2 g; in [14] it was -2.55 g; in series [15] it was -3.9 g. Also, the BWC is -2.6 g in [16] and -3.5 g in series [20].

Consider `O=C(O)CCCc1ccc(N(CCCl)CCCl)cc1` [CHLORAMBUCIL], for which the BWC in series [22] is -2.95 g; in series [27] it was -2.55 g; in series [28] it was -3.4 g; in [29] it was -4.15 g; in series [32] it was -2.2 g; in series [40] it was -2.9 g. Also, in series [42], the BWC is given as -3.95 g. Besides, the MST is 19.5 days in [23]; “Toxic” in series [26]; “Toxic” in [30]; 16.9 days in series [31]; 22.5 days in [33]; 19.5 days and 21.5 days in series [34]. Also, the MST result in series [41] is “Toxic”; in series [43] it was 23 days. In addition, the T/C is 230% in [24]; 169% and 134% in series [25]; “Toxic” in [35]; “Toxic” in series [36]; 155% in series [37]; “Toxic” in [38]. Further, in series [39], the T/C is 195% and 148%.
